According to ChEMBL document CHEMBL1135785, “N-[(2-Sulfo)-9-fluorenylmethoxycarbonyl](3)-gentamicin C(1) is a long-acting prodrug derivative” (J Med Chem, 2002):

Experiments:
Albumin [1] = target: T1, Albumin (Homo sapiens, UniProt P02768); assay: The compound was evaluated for pharmacokinetic parameters Serum albumin associating affinity
[2] = Half life after i.v. administration to rat; assay type: ADME, organism-based; settings: in vivo, iv
Outline: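 Rats (n = 4 per group) received 1 μmol/rat intravenously in 0.2 mL PBS, pH 7.4. Tail blood was sampled at several time points. Immunoreactive gentamicin was measured by fluorescence polarization immunoassay, with each point the mean of four rats. Circulating half-life was taken from the decline phase.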

Albumin [3] = target: T1, Albumin; assay: Evaluated for inhibition of Serum albumin evoked PNPA hydrolysis in presence of 1.3 M of FMS; assay type: functional
Outline: (§1)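 Human serum albumin (11.4 μM) in 0.05 M HEPES, pH 6.7, was preincubated for 10 min with or without increasing concentrations of each FMS-gentamicin conjugate. PNPA was then added to a final 1 mM. Absorbance at 410 nm was read 60 min later, and IC50 was calculated for inhibition of HSA-evoked PNPA hydrolysis.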

[4] = The compound was evaluated for pharmacokinetic parameters HSA associating affinity; assay type: ADME; settings: human
Outline: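 Human serum albumin (11.4 μM) in 0.05 M HEPES, pH 6.7, preincubated 10 min with or without rising conjugate concentrations. p-Nitrophenyl acetate (PNPA) then added to 1 mM final. Absorbance read at 410 nm 60 min later. IC50 calculated for inhibition of HSA-evoked PNPA hydrolysis, then converted to Kd estimates. FMS-L-serine served as internal standard.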

Albumin [5] = target: T1, Albumin; assay: The compound was evaluated for albumin associating affinity 0.7 M of FMS
Outline: (§2)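 Albumin affinity was inferred from the PNPA esterase assay. HSA (11.4 μM, 0.05 M HEPES, pH 6.7) was preincubated 10 min with graded conjugate concentrations, then given 1 mM PNPA (final). A410 was read at 60 min. The resulting IC50 values were converted to Kd estimates.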

Albumin [6] = target: T1, Albumin; assay: Evaluated for inhibition of Serum albumin evoked PNPA hydrolysis in presence of 0.7 M of FMS; assay type: functional; outline: as §1
Albumin [7] = target: T1, Albumin; assay: The compound was evaluated for albumin associating affinity along with 1.3 M of FMS; outline: as §2
[8] = Half life for hydrolysis of the compound; assay type: ADME
Outline: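 Conjugate was incubated in 0.1 M NaHCO3, pH 8.5, at 37 °C. Aliquots were withdrawn over time and assayed with TNBS for the appearance of free amino groups to give the FMS hydrolysis half-life.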

Albumin [9] = target: T1, Albumin; assay: The compound was evaluated for albumin associating affinity along with 3.0 M of FMS; outline: as §2
Albumin [10] = target: T1, Albumin; assay: Evaluated for inhibition of Serum albumin evoked PNPA hydrolysis in presence of 2.1 M of FMS; assay type: functional; outline: as §1
Albumin [11] = target: T1, Albumin; assay: Evaluated for inhibition of Serum albumin evoked PNPA hydrolysis in presence of 3.0 M of FMS; assay type: functional; outline: as §1
Escherichia coli [12] = assay: The compound was evaluated for its ability to inhibit replication of Escherichia coli; assay type: functional, organism-based
Outline: (§3)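 Antibacterial potency was measured as inhibition of Escherichia coli replication, expressed as half-maximal inhibitory concentration and as percent of native gentamicin activity.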

Albumin [13] = target: T1, Albumin; assay: The compound was evaluated for albumin associating affinity along with 2.1 M of FMS; outline: as §2
Escherichia coli [14] = assay: Potency for its ability to inhibit replication of Escherichia coli; assay type: functional; outline: as §3

T1 sequence (P02768 whole entry): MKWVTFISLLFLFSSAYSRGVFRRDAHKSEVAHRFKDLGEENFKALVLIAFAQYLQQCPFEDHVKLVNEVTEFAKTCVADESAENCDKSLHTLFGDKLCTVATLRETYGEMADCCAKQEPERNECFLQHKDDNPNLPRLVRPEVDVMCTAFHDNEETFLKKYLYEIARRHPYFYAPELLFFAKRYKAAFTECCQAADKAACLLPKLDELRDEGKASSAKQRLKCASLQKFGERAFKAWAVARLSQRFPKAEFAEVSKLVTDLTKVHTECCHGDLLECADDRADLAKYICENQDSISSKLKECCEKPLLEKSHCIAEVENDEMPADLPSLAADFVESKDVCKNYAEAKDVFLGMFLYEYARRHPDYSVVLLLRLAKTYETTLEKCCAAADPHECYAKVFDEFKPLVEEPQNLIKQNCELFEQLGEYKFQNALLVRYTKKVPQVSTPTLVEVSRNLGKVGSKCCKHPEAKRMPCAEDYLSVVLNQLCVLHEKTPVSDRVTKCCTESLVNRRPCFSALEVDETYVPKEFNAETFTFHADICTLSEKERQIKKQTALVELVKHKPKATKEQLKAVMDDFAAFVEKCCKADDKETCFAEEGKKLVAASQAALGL

| Structure (SMILES) | Kd (Albumin [1]) [µM] | half-life [2] [h] | IC50 (Albumin [3]) [µM] | Ka [4] [M⁻¹] | Kd (Albumin [5]) [µM] | IC50 (Albumin [6]) [µM] | Kd (Albumin [7]) [µM] | half-life [8] [h] | Kd (Albumin [9]) [µM] | IC50 (Albumin [10]) [µM] | IC50 (Albumin [11]) [µM] | IC50 (Escherichia coli [12]) [µM] | Kd (Albumin [13]) [µM] | Potency (Escherichia coli [14]) [%] |
| --- | --- | --- | --- | --- | --- | --- | --- | --- | --- | --- | --- | --- | --- | --- |
| CNC(C)[C@H]1CCC(N)[C@@H](O[C@@H]2C(N)C[C@@H](NC(=O)OCC3c4ccccc4-c4ccc(S(=O)(=O)O)cc43)C(O[C@H]3OC[C@](C)(O)C(NC)[C@@H]3O)[C@@H]2O)O1 (stereo partly specified) | 20 | 1.3 |  |  |  |  |  |  |  |  |  |  |  |  |
| CNC(C)[C@H]1CCC(N)[C@@H](O[C@@H]2C(NC(=O)OCC3c4ccccc4-c4ccc(S(=O)(=O)O)cc43)C[C@@H](NC(=O)OCC3c4ccccc4-c4ccc(S(=O)(=O)O)cc43)C(O[C@H]3OC[C@](C)(O)C(NC)[C@@H]3O)[C@@H]2O)O1 (stereo partly specified) | 9.2 |  |  |  |  |  |  |  |  |  |  |  |  |  |
| CNC(C)[C@H]1CCC(NC(=O)OCC2c3ccccc3-c3ccc(S(=O)(=O)O)cc32)[C@@H](O[C@@H]2C(NC(=O)OCC3c4ccccc4-c4ccc(S(=O)(=O)O)cc43)C[C@@H](NC(=O)OCC3c4ccccc4-c4ccc(S(=O)(=O)O)cc43)C(O[C@H]3OC[C@](C)(O)C(NC)[C@@H]3O)[C@@H]2O)O1 (stereo partly specified) |  | 3.8 | 43 | 131000 | 32 | 80 | 17.2 | 8 | 7.6 | 23 | 19 | 24 | 9.2 | <1 |
